Screening data as filed in PubChem.
In the library only some 2.9% were active in any assay of this set; here they are far more common.
SENP1 inh = inhibitors of human SENP1 SUMO protease catalytic domain | Q9P0U3 | recombinant SENP1 catalytic domain, CyPet-SUMO1-YPet FRET cleavage | inhibition, % at 10 µM | hit rate 0.21% among 360,000 | AID 624204;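 active means inhibition at least 30% at 10 µM, raw YFP signal under a set limit, fluorescence ratio 0.5 to 1.5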
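Assay system: hSENP1 catalytic domain, recombinant. Amount: SENP1 enzyme, 20 pM final. Schedule: 50 min reaction, RT, dark. Technique: FRET, CFP and YFP emission. Control set: no-enzyme wells low, DMSO-plus-enzyme wells high control.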
HSP90 inh = blocks HSP90-mediated luciferase refolding in reticulocyte lysate | Rabbit reticulocyte lysate, luciferase refolding luminescence, 3 h | inhibition, % at 5.6 µM | hit rate 0.91% among 290,000 | AID 1789;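 active means inhibition above the screen-wide mean plus 3 SD, computed separately per campaign, cut at about 16% in these data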;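 further: inhibitors lower the luminescence because luciferase stays unfolded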
SENP8 block-1 = inhibitors of human SENP8 protease; recombinant SENP8, Nedd8 substrate fluorescence; inhibition, % at 20 µM; hit rate 0.64% among 360,000; AID 602440; in the data active means inhibition mostly above about 40%, no sharp cut-off; inactive means mostly below about 27%
Target sequence (Q96LD8 whole entry, looked up): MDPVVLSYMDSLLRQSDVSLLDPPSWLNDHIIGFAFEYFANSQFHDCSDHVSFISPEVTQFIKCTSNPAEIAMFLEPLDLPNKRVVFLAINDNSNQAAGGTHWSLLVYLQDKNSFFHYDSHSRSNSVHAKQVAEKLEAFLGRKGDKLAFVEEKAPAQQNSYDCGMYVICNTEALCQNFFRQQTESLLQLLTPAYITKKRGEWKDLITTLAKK
SENP7 inh = blocks the human protease SENP7; Q9BQF6; recombinant SENP7, Z-RLRGG-aminoluciferin luminescence, 40 min; inhibition, % at 5 µM; hit rate 1.5% among 330,000; AID 434973;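 active means inhibition above about 50% at the single test dose, limit read from the data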
SENP6 block = inhibitors of human SENP6 protease. inhibition, % at 10 µM. Recombinant SENP6 catalytic domain, aminoluciferin luminescence. Q9GZR1. hit rate 1.8% among 330,000. AID 2599;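 active means inhibition above about 50% at the single tested dose, limit read from the data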
SENP8 block-2 = SENP8 protease inhibition; hit rate 1.2% among 330,000; purified SENP8, Z-RLRGG-aminoluciferin cleavage, luminescence; AID 2540; Q96LD8; inhibition, % at 10 µM; in the data active means inhibition above about 50%
SENP8 conf = human SENP8 inhibition, confirmed; shares compounds with SENP7 inh; Recombinant SENP8, Z-RLRGG-aminoluciferin luminescence, 60 min; inhibition, % at 12.5 µM; hit rate 40% among 6,200; AID 488912;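 active means mean inhibition across replicates above about 50%, limit read from the data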
SENP6 confirm = confirmation of human SENP6 protease inhibitors | shares compounds with SENP7 inh | recombinant SENP6, Z-RLRGG-aminoluciferin luminescence | inhibition, % at 12.5 µM | hit rate 58% among 6,200 | AID 488915
SENP7 conf = confirmation of human SENP7 protease inhibitors; AID 488917; hit rate 69% among 6,200; inhibition, % at 12.5 µM; shares compounds with SENP7 inh; recombinant SENP7, Z-RLRGG-aminoluciferin luminescence, 40 min
Casp3 select = caspase-3 inhibition (SENP selectivity assay); inhibition, % at 12.5 µM; purified caspase-3, Z-DEVD-aminoluciferin luminescence, 60 min; AID 488918; shares compounds with SENP7 inh; hit rate 60% among 6,200;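 active means mean inhibition above about 50%, limit read from the data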
Luc interf = luminescence interference (SENP counter-screen) | shares compounds with SENP7 inh | Pre-incubated SENP8/Z-RLRGG-aminoluciferin, luciferase luminescence interference | inhibition, % at 12.5 µM | hit rate 39% among 6,200;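 active means mean inhibition above about 50% when retested at one dose, limit read from the data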
Of the large screens only hits and unclear results are named; the others gave an inactive call (follow-up assays come after a bar, where shown).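 How the source made its calls, unless noted: active means mean inhibition above about 50% in the one-dose retest (limit read from the data); inactive means the rest.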

CC(=O)c1c(C)[nH]c(C(=O)COC(=O)c2c(-c3ccccc3)noc2C)c1C	none (no result: HSP90 inh)
Cc1nnc(N/N=C/c2ccc([N+](=O)[O-])cc2)n1N	none
COc1ccc(C=C2C(=O)c3ccccc3C2=O)cc1O	SENP7 inh 96, SENP6 block 95, SENP8 block-2 94 | SENP8 conf 98 | SENP6 confirm 98 | SENP7 conf 102 | Casp3 select 94 | Luc interf inactive
O=[N+]([O-])c1cccc(/C=C/c2nc[nH]c2[N+](=O)[O-])c1	SENP6 block 70.1, SENP8 block-2 57.3 | SENP8 conf inactive | SENP6 confirm inactive | SENP7 conf inactive | Casp3 select inactive | Luc interf inactive
Cc1cccc(CSc2cn(CC(=O)N3CCOCC3)c3ccccc23)c1	SENP7 inh 74, SENP6 block 65, SENP8 block-2 72 | SENP8 conf 87 | SENP6 confirm 87 | SENP7 conf 96 | Casp3 select 70 | Luc interf 59
c1ccc(CC2CCN(C3=Nc4cccc5cccc3c45)CC2)cc1	SENP6 block 72.9 | SENP8 conf inactive | SENP6 confirm inactive | SENP7 conf inactive | Casp3 select inactive | Luc interf inactive
CC1(C)CN=C(N(C(=O)Nc2ccccc2)c2ccccc2F)S1	none
COC(=O)c1ccsc1NC(=O)CCc1ccccc1	SENP7 inh 87, SENP6 block 88, SENP8 block-2 87 | SENP8 conf 90 | SENP6 confirm 91 | SENP7 conf 100 | Casp3 select 91 | Luc interf 66
N#Cc1c(N)nc(SCc2ccncc2)c(C#N)c1-c1cccs1	none
COc1cc(/C=C2/CC/C(=C/c3ccc(O)c(OC)c3)C2=O)ccc1O	none
CCN(CC)c1ccc(/C=N/N2C(=O)c3ccccc3C2=O)cc1	SENP6 block 63 | SENP8 conf inactive | SENP6 confirm inactive | SENP7 conf inactive | Casp3 select inactive | Luc interf inactive
